From article PMC2865857 (Journal of molecular biology, 2010)
Where no end group is shown, it is not given here. [ ]: non-standard residue; d: D form. Lys(Me2) = CN(C)CCCC[C@H](N)C(=O)O

What was measured:
[1] = molecular target: T1, human 53BP1 tandem Tudor domain (Homo sapiens, UniProt Q12888); test: Binding of peptides to the 53BP1 tandem Tudor domain by tryptophan fluorescence; details: for decrease in binding affinity relative to p53K382me2: ratio of Kd values, 25°C (Fig. 2a, b; Fig. 3e)
In short: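 Synthetic Fmoc-made peptides were HPLC-purified. Intrinsic tryptophan fluorescence was measured at 25°C on 0.5 μM protein with increasing peptide, exciting at 295 nm and recording emission at 305–405 nm over three scans. Kd came from a nonlinear quadratic binding fit, averaged over three experiments ± SD.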

[2] = molecular target: T1, human 53BP1 tandem Tudor domain; test: other fluorescence titration

Row | decrease in binding affinity relative to p53K382me2 ([1]; tryptophan fluorescence) [fold] | other results | Compound
1 |  | Kd [1]: 900 nM | CSCC[C@H](NC(=O)[C@H](CC(C)C)NC(=O)[C@H](CCCCN(C)C)NC(=O)[C@H](CCCCN)NC(=O)[C@H](Cc1c[nH]cn1)NC(=O)[C@H](CCCNC(=N)N)NC(=O)[C@H](CO)NC(=O)[C@@H](N)[C@@H](C)O)C(=O)N[C@@H](Cc1ccccc1)C(=O)N[C@@H](CCCCN)C(=O)O [p53K382me2]
2 |  | Kd [2]: 1300 nM | H4K20me2 peptide (15–23) (from UniProt P62805 16-24)
3 | 16 |  | p53H380AK382me2: p53K382me2 peptide (377–386) with His380 substituted with Ala (TSRAK[Lys(Me2)]LMFK)
4 | 22 |  | p53K370me2: p53 peptide (366–375) dimethylated at Lys370 (SSHL[Lys(Me2)]SKKGQ)
5 | 22 |  | p53K372me2: p53 peptide (367–377) dimethylated at Lys372 (SHLKS[Lys(Me2)]KGQST)
6 | 11 |  | p53K381AK382me2: p53K382me2 peptide (377–386) with Lys381 substituted with Ala (TSRHA[Lys(Me2)]LMFK)
7 |  | effect of residue replacement on the Kd relative to p53K382me2 (in words) ([1]; tryptophan fluorescence, 25°C (Fig. 2a)): virtually no effect | p53K382me2L383A: p53K382me2 peptide (377–386) with Leu383 replaced (TSRHK[Lys(Me2)]AMFK)
8 |  | association of 53BP1 tandem Tudor domain with peptide (in words) ([1]; Fig. 2a, measured by tryptophan fluorescence or Isothermal Titration Calorimetry): does not associate | unmodified p53 peptide: unmodified p53 peptide, residues 377–386 (TSRHKKLMFK; UniProt P04637 377-386, looked up, fragment)
